# From ChEMBL document CHEMBL4354869, “pH-Dependent Grafting of Cancer Cells with Antigenic Epitopes Promotes Selective Antibody-Mediated Cytotoxicity” (J Med Chem, 2020)
# Active and inactive are the calls of the source. No cut-off for these calls is given here. Peptide text beside a SMILES is read from it. * marks the point of attachment. Dnp = O=[N+]([O-])c1ccc(*)c([N+](=O)[O-])c1
# Experiments:
# [1] = test system: MDA-MB-231; test: Cytotoxicity against human MDA-MB-231 cells assessed as increase in cell lysis at 0.5 to 1 uM incubated for 5 mins at pH 6 to 7.4 followed by compound washout prior to human PBMC addition at 50:1 effector to target ratio measured after 4 hrs by LDH release assay; settings: mda-mb-231, pH 6, 4 h
# [2] = test system: MDA-MB-231; test: (§1) Induction of antibody dependent cytotoxicity against human MDA-MB-231 cells assessed as increase in cell lysis incubated for 5 mins at pH 6 to 7.4 followed by compound washout prior to anti-DNP antibody addition for 30 mins and subsequent human PBMC addition at 5:1 effector to target ratio measured after 4 hrs by LDH release assay; format: functional, cell-based
# [3] = test system: MDA-MB-231; test: (§2) Induction of complement dependent cytotoxicity against human MDA-MB-231 cells assessed as cell lysis at 1 uM incubated for 5 mins at pH 7.4 followed by compound washout prior to anti-DNP antibody addition for 30 mins and subsequent pooled human serum addition measured after 4 hrs by LDH release assay; format: functional, cell-based
# How it was run: (§3)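 240000 MDA-MB-231 exposed in suspension to 1 μM conjugate for 5 min, 37 °C, at pH 7.4 or 6.0, washed, 25 μg/mL unlabeled anti-DNP rabbit polyclonal 30 min 4 °C, then 12.5% pooled human complement serum in DMEM 4 h at 37 °C. Supernatant LDH (A490/A680); % lysis vs antibody-only cells without peptide.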
# [4] = test system: MDA-MB-231; test: Induction of opsonization in human MDA-MB-231 cells assessed as increase in recruitment of anti-DNP antibody to cell surface at 1 uM preincubated with AlexaFluor-488-conjugated anti-DNP antibody for 30 mins followed by cell addition at pH 6 to 7.4 by flow cytometry; format: functional, cell-based
# [5] = test system: MDA-MB-231; test: Induction of opsonization in human MDA-MB-231 cells assessed as increase in recruitment of anti-DNP antibody to cell surface at 1 uM preincubated for 5 mins at pH 6 to 7.4 followed by pooled human serum addition and measured in presence of FITC-labeled anti-human IgG antibody based flow cytometry; format: functional
# How it was run: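 300000 MDA-MB-231 in suspension exposed to 1 μM conjugate 5 min, 37 °C, pH 7.4 or 6.0; washed; blocked with human IgG isotype control 100 μg/mL, 20 min 4 °C; 12.5% pooled human complement serum 20 min 4 °C; then 25 μg/mL FITC anti-human IgG 30 min 4 °C; PFA-fixed, flow cytometry; fold over pH 7.4 serum-only.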
# [6] = test system: MDA-MB-231; test: as §1, with “Cytotoxicity” for “Induction of antibody dependent cytotoxicity”, “lysis at 0.5 to 1 uM” for “lysis”, “anti-FITC polyclonal rabbit” for “anti-DNP”, “haNK cell” for “PBMC”; format: cell-based; settings: mda-mb-231, pH 6, 1 µM
# How it was run: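 150000 target cells (MDA-MB-231; also LnCap, SK-OV-3 with haNK) treated with conjugate 5 min at 37 °C, pH 7.4 or 6.0, washed, 25 μg/mL anti-FITC rabbit polyclonal 30 min 4 °C, then 4 h at 37 °C with PBMCs at 50:1 (RPMI) or haNK at 5:1 (MEMα). LDH release; % lysis relative to antibody-only pH 7.4 cells; mean ± SEM, n = 3–12.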
# [7] = test system: MDA-MB-231; test: as §2, with “6” for “7.4”, “assay relative to control” for “assay”; format: functional
# How it was run: as §3
# [8] = test system: MDA-MB-231; test: Induction of opsonization in human MDA-MB-231 cells assessed as increase in recruitment of anti-DNP antibody to cell surface at 1 uM measured after 5 mins at pH 6 to 7.4 by AlexaFluor-488-conjugated anti-DNP antibody based immunofluorescence microscopic analysis; format: functional
# How it was run: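 MDA-MB-231 grown on poly-L-lysine coverslips (~70% confluent), exposed to 1 μM conjugate 5 min at 37 °C, pH 7.4 or 6.0, methanol-fixed, stained 1 h at 37 °C with anti-DNP-A488 at 40 μg/mL, Hoechst counterstain; imaged with 20× objective.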
# [9] = Drug internalization in human MDA-MB-231 cells assessed as increase in fluorescence at 1 uM measured after 30 mins at pH 6 to 7.4 in presence of FITC-labeled anti-human IgG by flow cytometric method; format: ADME, cell-based; settings: mda-mb-231, pH 6, 0.5 h
# How it was run: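 Control for specificity: MDA-MB-231 treated with 1 μM conjugate at pH 7.4 or 6.0 (5–10 min, 37 °C), washed, then incubated ± 25 μg/mL FITC anti-human IgG in PBS/10% FBS, 30 min at 4 °C, fixed, read by flow cytometry.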
# [10] = test system: MDA-MB-231; test: as §1, with “as” for “as increase in”, “lysis at 500 nM” for “lysis”, “haNK cell” for “PBMC”, “assay relative to control” for “assay”; format: functional
# How it was run: (§4)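 150000 MDA-MB-231 given conjugate 5 min at 37 °C, pH 7.4 or 6.0, washed at 4 °C, 25 μg/mL anti-DNP rabbit polyclonal 30 min 4 °C, then effectors 4 h at 37 °C: single-donor PBMCs at 50:1 in RPMI 1640, or haNK (F176V CD16 NK-92, IL-2-grown) at 5:1 in MEMα. Supernatant LDH; % lysis vs antibody+effector without peptide; mean ± SEM, n = 3–12.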
# [11] = test system: MDA-MB-231; test: as §1, with “as” for “as increase in”, “lysis at >1 uM” for “lysis”, “6” for “6 to 7.4”; format: functional, cell-based
# [12] = test system: MDA-MB-231; test: as §1, with “as” for “as increase in”, “lysis at 1 uM” for “lysis”, “6” for “6 to 7.4”, “assay relative to control” for “assay”; format: functional
# [13] = test system: MDA-MB-231; test: as §1, with “as” for “as increase in”, “lysis at 0.1 uM” for “lysis”, “6” for “6 to 7.4”, “assay relative to control” for “assay”; format: functional
# [14] = test system: MDA-MB-231; test: as §1, with “Cytotoxicity” for “Induction of antibody dependent cytotoxicity”, “lysis at 0.5 to 1 uM” for “lysis”, “anti-FITC polyclonal rabbit” for “anti-DNP”; format: cell-based; settings: mda-mb-231, pH 6, 1 µM
# [15] = test system: Lipid bilayer; test: Binding affinity to POPC large unilamellar vesicle at 1:300 ratio measured after 30 mins at pH 5 to 7.4 by circular dichroism spectroscopic analysis
# How it was run: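 Peptide (20 μM stock in 5 mM sodium phosphate pH 8.0; 7 μM final) mixed with POPC LUVs (extruded, 100 nm pores) at 1:300, pH lowered with HCl, 30 min RT. Far-UV CD 260–200 nm in 0.1 cm cuvette, ≥5 scans averaged, liposome spectrum subtracted; expressed as mean residue molar ellipticity.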
# [16] = test system: MDA-MB-231; test: Induction of opsonization in human MDA-MB-231 cells assessed as increase in recruitment of anti-DNP antibody to cell surface at 1 uM measured after 5 to 10 mins at pH 6 to 7.4 by AlexaFluor-488-conjugated anti-DNP antibody based flow cytometry; format: functional
# How it was run: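 Conjugate pre-incubated 1 h RT at 20 μM in 5 mM sodium phosphate pH 9.0, diluted, then pH adjusted with citrate buffer. MDA-MB-231 (350000 cells, suspension) exposed to 1 μM for 5 or 10 min, 37 °C, pH 7.4 or 6.0, washed, stained with 25 μg/mL anti-DNP-A488 30 min at 4 °C, PFA-fixed. Flow cytometry, ≥3000 events; fold over pH 7.4 antibody-only cells.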
# [17] = test system: MDA-MB-231; test: Cytotoxicity against human MDA-MB-231 cells assessed as increase in cell lysis at <=10 uM measured after 4 hrs by LDH release assay; format: cell-based; settings: mda-mb-231, 4 h
# [18] = test system: MDA-MB-231; test: Cytotoxicity against human MDA-MB-231 cells assessed as increase in cell lysis at 0.5 to 1 uM incubated for 5 mins at pH 6 to 7.4 followed by compound washout prior to human haNK cell addition at 5:1 effector to target ratio measured after 4 hrs by LDH release assay; format: cell-based; settings: mda-mb-231, pH 6, 4 h
# [19] = test system: MDA-MB-231; test: Induction of opsonization in human MDA-MB-231 cells assessed as increase in recruitment of anti-DNP antibody to cell surface at 1 uM measured after 1 hr at pH 6 to 7.4 by AlexaFluor-488-conjugated anti-DNP antibody based flow cytometry; format: functional
# [20] = test system: MDA-MB-231; test: as §1, with “induction of” for “increase in”, “lysis at >500 nM” for “lysis”, “haNK cell” for “PBMC”; format: functional, cell-based
# How it was run: as §4
smiles,measurement,setting,value
CC[C@H](C)[C@H](NC(=O)[C@@H]1CCCN1C(=O)[C@H](CC(N)=O)NC(=O)[C@H](CCC(N)=O)NC(=O)[C@H](CCC(=O)O)NC(=O)[C@@H](N)CCCCNc1ccc([N+](=O)[O-])cc1[N+](=O)[O-])C(=O)N[C@@H](Cc1ccc(O)cc1)C(=O)N[C@@H](Cc1c[nH]c2ccccc12)C(=O)N[C@@H](C)C(=O)N[C@@H](CCCNC(=N)N)C(=O)N[C@@H](Cc1ccc(O)cc1)C(=O)N[C@@H](C)C(=O)N[C@@H](CC(=O)O)C(=O)N[C@@H](Cc1c[nH]c2ccccc12)C(=O)N[C@@H](CC(C)C)C(=O)N[C@@H](Cc1ccccc1)C(=O)N[C@H](C(=O)N[C@H](C(=O)N1CCC[C@H]1C(=O)N[C@@H](CC(C)C)C(=O)N[C@@H](CC(C)C)C(=O)N[C@@H](CC(C)C)C(=O)N[C@@H](CC(C)C)C(=O)N[C@@H](CCC(=O)O)C(=O)N[C@@H](CC(C)C)C(=O)N[C@@H](C)C(=O)N[C@@H](CC(C)C)C(=O)N[C@@H](CC(C)C)C(=O)N[C@H](C(=O)N[C@@H](CC(=O)O)C(=O)N[C@@H](C)C(=O)N[C@@H](CC(=O)O)C(=O)N[C@@H](CCC(=O)O)C(=O)NCC(=O)N[C@H](C(=O)NCC(N)=O)[C@@H](C)O)C(C)C)[C@@H](C)O)[C@@H](C)O (H-K(Dnp)EQNPIYWARYADWLFTTPLLLLELALLVDADEGTG-NH2),Activity,[1],Non-Toxic
same,Activity,[2],Dose-dependent effect
same,Activity,[3],inactive
same,Activity,[4],Active
same,Activity,[5],Active
same,Activity,[6],Non-Toxic
same,Activity,[7],10%
same,Activity,[8],Active
same,Drug uptake,[9],Not Active
same,Activity,[10],40%
same,Activity,[11],inactive
same,Activity,[12],40%
same,Activity,[13],20%
same,Activity,[14],Non-Toxic
same,Activity,[15],Active
same,Activity,[16],Active
same,Activity,[17],Non-Toxic
same,Activity,[18],Non-Toxic
same,Activity,[19],Active
same,Activity,[20],inactive
